The values below come from ChEMBL document CHEMBL3526029, “Disposition and metabolism of GSK2251052 in humans: a novel boron-containing antibiotic” (Drug Metab Dispos, 2013).

Data set [1] in a line: Drug recovery in healthy human urine at 1500 mg, iv infusion for 1 hr as single dose after 240 hrs. The conditions noted are these: read-out: Drug recovery. Format: ADME, organism-based.
Data set [2] in a line: Drug recovery in healthy human feces at 1500 mg, iv infusion for 1 hr as single dose after 264 hrs. Format: ADME, organism-based. The conditions noted are these: faeces, read-out: Drug recovery.
The nature of data set [3]: Drug metabolism in healthy human urine assessed as (S)-3-(3-(aminomethyl)-1-hydroxy-1,3-dihydrobenzo[c][1,2]oxaborol-7-yloxy)propanoicacid formation at 1500 mg, iv infusion for 1 hr as single dose by mass spectrometry. It is filed as ADME, organism-based. The conditions noted are these: in vivo. Summed up: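 Urine was collected through 336 h after a 1500 mg [14C] i.v. 1-h infusion to six men. Samples were pooled by weight (0–120 h per subject; 120–336 h composite) and centrifuged. Profiling used HPLC (Atlantis T3, ammonium acetate pH 4.5/methanol, 30°C) with fraction radioactivity counting. Identity came from Orbitrap positive-ion accurate mass. Values were given as % dose, corrected for recovery.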

In another data set the test system is Liver cytosol. Nature of the data set: Drug metabolism in human liver cytosol assessed as (S)-3-(3-(aminomethyl)-1-hydroxy-1,3-dihydrobenzo[c][1,2]oxaborol-7-yloxy)propanoicacid formation at 50 to 500 uM after 3 hrs by liquid scintillation counting in presence of NAD+. It is filed as ADME. The essentials:
(§1)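 [14C]GSK2251052 was incubated in triplicate for 1 or 3 h at 37°C with 4 mg/ml S9 (monkey liver, lung or kidney; human liver), liver cytosol or liver microsomes and 7.5 mM NAD+. Buffer was pyrophosphate at pH 7.4, 8.4 or 8.8. Controls lacked cofactor or enzyme. Reactions were quenched with acetonitrile, counted by LSC, and pooled for radio-HPLC.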

The nature of data set [4]: Drug recovery in healthy human urine at 1500 mg, iv infusion for 1 hr as single dose after 192 hrs. Format: ADME, organism-based. To be noted: read-out: Drug recovery.
Data set [5] is described as follows: Drug metabolism in cynomolgus monkey lung S9 fraction assessed as (S)-3-(3-(aminomethyl)-1-hydroxy-1,3-dihydrobenzo[c][1,2]oxaborol-7-yloxy)propanoicacid formation at 50 to 500 uM after 3 hrs by liquid scintillation counting in presence of NAD+. Format: ADME, Macaca fascicularis. To be noted: s9, 3 h. The essentials:
as §1

Data set [6] is described as follows: Total drug recovery in healthy human at 1500 mg, iv infusion for 1 hr as single dose after 216 hrs. It is filed as ADME, organism-based. To be noted: in vivo, read-out: Drug recovery. Summed up:
(§2)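 Six healthy adult males, fasted ≥10 h, got one 1500 mg [14C]GSK2251052 dose ([…], 0.56 MBq) as a constant-rate 1-h IV infusion in 0.9% NaCl. Urine was collected at 0–6, 6–12 and 12–24 h, then in 24-h blocks to 336 h; feces in 24-h blocks. Urine was counted directly by LSC; feces were homogenized and combusted in duplicate before LSC. Cumulative recovery is given as mean % of dose.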

Data set [7] in a line: Drug metabolism in cynomolgus monkey liver S9 fraction assessed as (S)-3-(3-(aminomethyl)-1-hydroxy-1,3-dihydrobenzo[c][1,2]oxaborol-7-yloxy)propanoicacid formation at 50 to 500 uM after 3 hrs by liquid scintillation counting in presence of NAD+ and ADH inhibitor 4-MP. It is filed as ADME, subcellular, Macaca fascicularis. To be noted: s9, 3 h. The essentials: (§3)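 NAD+ (7.5 mM) incubations of [14C]GSK2251052 with 4 mg/ml monkey liver cytosol or liver S9 in pyrophosphate buffer included 4-MP at 0.6 mM final. Incubations ran in triplicate at 37°C. Extracts were counted by LSC and pooled for radio-HPLC.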

Data set [8] is described as follows: Drug recovery in healthy human feces at 1500 mg, iv infusion for 1 hr as single dose after 312 hrs. Format: ADME, organism-based. To be noted: read-out: Drug recovery.
A short description of data set [9]: Total drug recovery in healthy human at 1500 mg, iv infusion for 1 hr as single dose after 192 hrs. Format: ADME, organism-based. The conditions noted are these: in vivo, read-out: Drug recovery.
Data set [10] is described as follows: Drug recovery in healthy human urine at 1500 mg, iv infusion for 1 hr as single dose after 336 hrs. To be noted: read-out: Drug recovery. It is filed as ADME, organism-based.
Data set [11] is described as follows: Drug recovery in healthy human feces at 1500 mg, iv infusion for 1 hr as single dose after 288 hrs. Format: ADME, organism-based. To be noted: faeces, read-out: Drug recovery.
The nature of data set [12]: Drug recovery in healthy human feces at 1500 mg, iv infusion for 1 hr as single dose after 144 hrs. Format: ADME, organism-based. To be noted: read-out: Drug recovery.
Data set [13] is described as follows: Drug recovery in healthy human urine at 1500 mg, iv infusion for 1 hr as single dose after 120 hrs. It is filed as ADME, organism-based. The conditions noted are these: read-out: Drug recovery.
A short description of data set [14]: Drug metabolism in cynomolgus monkey lung S9 fraction assessed as (S)-3-(3-(aminomethyl)-1-hydroxy-1,3-dihydrobenzo[c][1,2]oxaborol-7-yloxy)propanoicacid formation at 50 to 500 uM after 3 hrs by liquid scintillation counting in presence of NADPH regeneration system. It is filed as ADME, Macaca fascicularis. The conditions noted are these: s9, 3 h.
Data set [15] concerns Blood. Kind of data set: AUC (0 to infinity) in healthy human whole blood assessed as radioactivity at 1500 mg, iv infusion for 1 hr as single dose. Format: ADME, organism-based. Set-up: dose 1500 mg, route intravenous, time infinity. To be noted: in vivo. Summed up: (§4)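 Six fasted healthy men received 1500 mg [14C]GSK2251052 as a 1-h i.v. infusion. Blood and plasma were sampled from predose to 336 h after infusion start. Radioactivity was counted by LSC; plasma below 870 ng eq/ml was reanalysed by accelerator MS, with predose background subtracted. Noncompartmental analysis used actual sampling times, linear-up/log-down trapezoids and CL = dose/AUC(0-∞).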

Data set [16] in a line: Drug metabolism in human liver S9 fraction assessed as (S)-3-(3-(aminomethyl)-1-hydroxy-1,3-dihydrobenzo[c][1,2]oxaborol-7-yloxy)propanoicacid formation at 50 to 500 uM after 3 hrs by liquid scintillation counting in presence of NAD+. It is filed as ADME, subcellular. The conditions noted are these: s9, 3 h. Summed up: as §1
The test system of data set [17] is Blood. Kind of data set: Cmax in healthy human whole blood assessed as radioactivity at 1500 mg, iv infusion for 1 hr as single dose. Format: ADME, organism-based. Set-up: dose 1500 mg, route intravenous. The conditions noted are these: in vivo. The essentials:
as §4

A short description of data set [18]: Total drug recovery in healthy human at 1500 mg, iv infusion for 1 hr as single dose after 72 hrs. It is filed as ADME, organism-based. To be noted: in vivo, read-out: Drug recovery. The essentials:
as §2

The test system of data set [19] is Blood. Nature of the data set: Volume of distribution at steady state in healthy human whole blood assessed as radioactivity at 1500 mg, iv infusion for 1 hr as single dose. It is filed as ADME, organism-based. The conditions noted are these: in vivo. The essentials: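 Healthy males got a 1500 mg [14C] dose as a 1-h IV infusion. K2EDTA blood was taken at serial times to 336 h. Radioactivity in blood and plasma was measured by LSC; plasma below 870 ng eq/ml was re-measured by accelerator mass spectrometry. Vss = CL × MRT, with CL = dose/AUC(0-∞), from noncompartmental analysis on actual times.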

The next data set has as its system Homo sapiens. Nature of the data set: Toxicity in healthy human assessed as mortality at 1500 mg, iv infusion for 1 hr as single dose. It is filed as organism-based. The conditions noted are these: in vivo. The essentials: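 Single-center, open-label phase I study in six healthy adult males, fasted ≥10 h. Each got one 1500 mg [14C]GSK2251052 dose as a constant-rate 1-h IV infusion. Safety was monitored throughout, with follow-up for at least 336 h after dosing.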

A short description of data set [20]: Drug metabolism in cynomolgus monkey cytosol assessed as (S)-3-(3-(aminomethyl)-1-hydroxy-1,3-dihydrobenzo[c][1,2]oxaborol-7-yloxy)propanoicacid formation at 50 to 500 uM after 3 hrs by liquid scintillation counting in presence of NAD+ and ADH inhibitor 4-MP. It is filed as ADME, Macaca fascicularis, Liver. The essentials:
as §3

Data set [21] can be described thus: Total drug recovery in healthy human at 1500 mg, iv infusion for 1 hr as single dose after 24 hrs. To be noted: in vivo, read-out: Drug recovery. It is filed as ADME, organism-based. Summed up:
as §2

`Cl.N[14CH2][C@H]1OB(O)c2c(OCCCO)cccc21`: the dose excreted at 240 h in data set [1] is 88.8%. In addition, the dose excreted at 264 h in data set [2] came out at 7.6%. In addition, in data set [3], the Drug recovery result is given as “metabolite_detected”. For the same molecule, the Drug metabolism result (in the data set with Liver cytosol; in data set [5]; in data set [7]; in data set [14]; in [16]; in data set [20]) was “metabolite_not_detected” throughout. For the same molecule, the dose excreted at 192 h came out at 87.4% in [4] and 95% in data set [9]. In addition, the dose excreted at 216 h in [6] was found to be 95.8%. For the same molecule, the dose excreted at 312 h in data set [8] worked out at 7.6%. Besides, the dose excreted at 336 h in data set [10] was determined as 90.5%. For the same molecule, in data set [11], the dose excreted at 288 h turned out to be 7.6%. In addition, in [12], the dose excreted at 144 h turned out to be 7.5%. Moreover, in [13], the dose excreted at 120 h came out at 83.4%. Also, the AUC with Blood [15] was found to be 193 µg·h/mL. Besides, the Cmax in the data set with Blood [17] was 43700 ng/mL. Also, the dose excreted at 72 h in data set [18] was determined as 81.2%. Moreover, the Vdss in the data set with Blood [19] came to 116 L. In the data set on Homo sapiens, the Activity result is listed as “Non-toxic”. The dose excreted at 24 h in data set [21] came to 51.3%.
